Source: PubChem (Johns Hopkins Ion Channel Center)
In the library only some 2.9% were active in any assay of this set; here they are far more common.
TRPC6 act: mouse TRPC6 channel activators, primary screen, cell-based, HEK293, membrane potential dye | AID 2550, 2010 | B-score at 10 µM | HEK293-TRPC6 membrane potential dye fluorescence; stronger effect = higher value | Short transient receptor potential channel 6 (Mus musculus), Q61143 | 310,000 tested, 0.13% active;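 active = B-score of the integrated fluorescence ratio above library mean plus 3 SD, and starting fluorescence ratio within library mean plus 5 SD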;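 also: higher score means more depolarization so channel activation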
TRPC6 inh: mouse TRPC6 channel inhibitors, primary screen, cell-based, HEK293, membrane potential dye | Short transient receptor potential channel 6 (Mus musculus), Q61143 | ACh-evoked depolarization; stronger effect = lower value | B-score at 10 µM | 310,000 tested, 1.1% active | AID 2553, 2010;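 active = B-score under library mean minus 3 SD, initial fluorescence not abnormally high, positive integrated signal ratio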;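 also: B-score derived from integrated fluorescence ratio over the kinetic read; more negative B-score means stronger inhibition of depolarization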
TRPC4 PAM: positive allosteric modulators of TRPC4, primary screen, cell-based, mouse TRPC4beta, HEK293 mu-opioid, Fluo-4 calcium | DAMGO EC20, Fluo-4 Ca2+ flux; stronger effect = higher value | B-score at 10 µM | 310,000 tested, 0.42% active | AID 2227, 2009;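 active = B-score of calcium response area above 5 SD of library B-scores, with initial fluorescence ratio within 5 SD of library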;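 also: B-score of integrated fluorescence ratio over time as area under calcium response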
Kir21 inh: inhibitors of mouse Kir2.1 inward-rectifier potassium channel; AID 1672, 2009; HEK293-Kir2.1, FluxOR thallium flux fluorescence; stronger effect = lower value; 310,000 tested, 0.85% active; Inward rectifier potassium channel 2 (Mus musculus), P35561; B-score at 10 µM;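 active = fluorescence ratio B-score at or below minus 3 SD of library scores, with starting-brightness B-score within 2 SD, cut at about -4.2 in these data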;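 also: channel flux triggered by added potassium and thallium sulfate stimulus; B-score of peak minus minimum fluorescence over baseline after thallium stimulus; more negative B-score means stronger Kir2.1 block with less thallium influx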
TRPC4 act: activators of mouse TRPC4 channel, primary screen, Fluo4 calcium, HEK293 TRPC4beta/mu-opioid cells; Short transient receptor potential channel 4 (Mus musculus), Q9QUQ5; Fluo4 calcium fluorescence; stronger effect = higher value; B-score at 10 µM; 310,000 tested, 0.49% active; AID 2237, 2010;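 active = B-score above 5 SD of library B-scores, and initial fluorescence ratio not above library mean plus 5 SD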;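 also: positive B-score marks a calcium rise read as TRPC4 activation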
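Incubation: 45 min room-temperature Fluo4 loading, 110 s read / System: HEK293 cells stably co-expressing mouse TRPC4beta and mu-opioid receptor / Signal: Fluo4 fluorescence, kinetic / Control set: buffer (low) and maximal DAMGO (high) / Measure: integrated baseline-normalised fluorescence ratio, converted to per-well B score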
TRPC4 block: inhibitors of mouse TRPC4 channel, primary screen, Fluo4 calcium, HEK293 TRPC4beta/mu-opioid cells. DAMGO-evoked Fluo4 calcium flux; stronger effect = lower value. B-score at 10 µM. 300,000 tested, 0.39% active;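 active = B-score over 3 SD under the library average, no early fluorescence shift, positive overall ratio signal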
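Test system – stable TRPC4beta/mu-opioid receptor HEK293 cells · Probe or stimulus – DAMGO, a submaximal dose followed by a maximal one · Dosing – one concentration per compound · Signal – Fluo4 calcium fluorescence by kinetic imaging, 5 s 1 Hz baseline · Evaluation – per-well B score of integrated baseline-normalized Fluo4 ratio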
Numbers without * were called inactive; i = inactive.

SMILES | TRPC6 act | TRPC6 inh | TRPC4 PAM | Kir21 inh | TRPC4 act | TRPC4 block
Clc1ccc2nc(C3CCN(Cc4ccccc4)CC3)[nH]c2c1 | i | i | i | -6.78* | i | i
Cc1noc(C)c1S(=O)(=O)N1CCC(C(=O)NCCCN2CC(C)CC(C)C2)CC1 (configuration not stated) | i | i | i | 0.06 | 111* | i
O=S(=O)(/C(=C/c1ccc(C(F)(F)F)cc1)c1nc2ccccc2[nH]1)c1ccccc1 | i | i | i | -7.58* | i | i
COc1cc(CNC(C)(C)CO)cc(Br)c1OCc1ccc(Cl)cc1Cl | i | i | i | -10* | i | i
CC(=O)C1=C(O)C(=O)N(Cc2ccco2)C1c1ccc2c(c1)OCO2 (configuration not stated) | i | i | i | -0.28 | i | -7*
O=C(O)/C=C/C(=O)Nc1cccc(C(F)(F)F)c1 | i | i | i | -0.61 | i | i
COc1ccc(CCn2c(N)c(C#N)c3nc4ccccc4nc32)cc1OC | i | i | i | 0.55 | i | -6*
COc1ccc(-n2nnnc2SCC(=O)NCCc2ccccc2)cc1OC | i | i | i | -1.62 | i | i
COC(=O)C1=C(CCc2ccccc2)NC(=O)NC1c1ccc(Cl)cc1 (configuration not stated) | i | i | 29* | -0.7 | i | i
O=C(CCc1nc(-c2ccccc2Cl)no1)NC1CCCCC1 | i | i | i | -0.01 | i | i
O=C1c2ccccc2C(=O)N1CCc1nc(-c2ccccn2)no1 | i | i | i | -0.56 | i | i
Cc1c(O)c(CN2CCCCC2)cc2c1oc(=O)c1ccccc12 | i | i | i | 0.31 | i | i
Cc1nc(-c2ccc([N+](=O)[O-])cc2)nc2[nH]ccc(=O)c12 | i | i | i | 0.98 | i | i
O=C(CSc1n[nH]c(-c2ccncc2)n1)Nc1ccccc1Cl | i | i | i | -1.54 | i | i
Nc1nc(-c2ccccc2)cc(-c2ccccc2O)n1 | i | i | i | -0.04 | i | i
COc1ccc(N2C(=O)NC(NS(=O)(=O)c3ccc(NC(C)=O)cc3)(C(F)(F)F)C2=O)cc1 (configuration not stated) | i | i | i | -1.33 | i | i
O=C(CSc1nc(=O)[nH]c2c1CCCC2)Nc1ccc(F)cc1F | i | i | i | 0.01 | i | i
Cc1ccc(NC(=O)/C(C#N)=C(\N)C(Cl)(Cl)Cl)nc1 | i | i | i | -3.7 | i | i
CC(=O)O[C@H]1CC[C@@]2(C)C(CCC3C2CC[C@]2(C)OC(=O)CCC32)C1 (some centres not stated) | i | i | 10* | -1.35 | i | i
CCSC1=C(C#N)C(c2ccc(C)o2)CC(=O)N1 (configuration not stated) | i | i | i | -0.72 | i | i
O=C(Cc1ccc([N+](=O)[O-])cc1)Nc1ccc2c(c1)OCO2 | i | i | i | 2.54 | i | i
COc1ccc(CCNc2oc(-c3ccc(OC)c(OC)c3)nc2C#N)cc1 | i | i | i | 1.93 | i | i
OC(COC(c1ccccc1)c1ccccc1)CN1CCN(c2cccc(Cl)c2)CC1 (configuration not stated) | i | i | i | 0.65 | i | i
CCCCNC1c2ccccc2C(=O)N1Cc1ccccc1 (configuration not stated) | i | i | i | -1.52 | i | i
COc1ccc(NC(=O)NN2CCN(C)CC2)cc1OC | i | i | i | 0.41 | i | i
SMILES | TRPC6 act | TRPC6 inh | TRPC4 PAM | Kir21 inh | TRPC4 act | TRPC4 block
CC(C)Oc1ccccc1OCCCOc1cccc2cccnc12 | i | i | i | -6.56* | i | i
CC(C)C(=O)N=C1SC2CS(=O)(=O)CC2N1Cc1ccccc1 (configuration not stated) | i | i | i | 0.89 | i | i
CC(C)N(C(=S)Nc1cccc(C(F)(F)F)c1)C(C)c1ccccn1 (configuration not stated) | i | i | i | 1.35 | i | i
CN1C2C=C(N(CCc3ccccc3)C(=O)c3ccc(Cl)cc3)CC1CC2 (configuration not stated) | i | i | i | -1.57 | 99* | i
O=C(Nc1ccccc1[N+](=O)[O-])c1cccc(N2C(=O)CCC2=O)c1 | i | i | i | -0.07 | i | i
CN(Cc1ccc(F)cc1)C(=O)c1sccc1-c1ccccc1 | i | i | i | -7.83* | i | i
COc1ccc(Cn2nnnc2C(c2ccccc2)N2CCN(C3CCCC3)CC2)cc1 (configuration not stated) | i | i | i | 0.35 | i | i
COc1ccc(-c2cc(C)no2)cc1S(=O)(=O)NCCCN1CCN(c2ccccc2)CC1 | i | i | i | 0.5 | i | i
Cc1c(N2C(=O)/C(=C\C3CC=CCC3)SC2=S)c(=O)n(-c2ccccc2)n1C (configuration not stated) | i | i | 17* | -1.5 | i | i
CCOc1ccc(CN2CCN(C(=O)c3ccccc3)CC2)cc1 | i | i | i | -0.22 | i | -7*
CC(C)Oc1ccccc1C1CC(=O)Nc2cc3c(cc21)OCCO3 (configuration not stated) | i | i | 82* | 0.67 | i | i
COc1cccc(-c2nn(-c3ccccc3)cc2/C=C(/NC(=O)c2ccccc2)C(=O)O)c1 | i | i | i | 2.58 | i | i
Cc1ccc2c(CN(C)Cc3cccc(Cl)c3)cc(=O)oc2c1C | i | i | 11* | 0.04 | i | i
CCN1CCN(c2ccc(S(=O)(=O)N3CCCCC3)cc2NC(=O)c2cccc(C)c2[N+](=O)[O-])CC1 | i | i | i | 0.68 | 132* | i
Cc1ccc(-c2noc(CCC(=O)NCCN3CCc4ccccc4C3)n2)cc1 | i | i | i | -8.79* | i | i
CCOc1ccc(S(N)(=O)=O)cc1-c1nc2c(C(C)(C)C)nn(C)c2c(=O)[nH]1 | i | i | i | 0.41 | i | i
CCSc1nc(-c2ccccc2)nc2c1CCCC2 | i | i | i | -0.52 | i | i
COc1cc(/C=C(/C#N)C(=O)c2c(C)[nH]c3ccccc23)ccc1OCC#N | i | i | 10* | -0.21 | i | i
OC(COc1ccc2cc(Br)ccc2c1)CN1CCCC1 (configuration not stated) | i | i | i | -6.78* | i | i
CCOc1ccc2c(c1)-c1c(ssc1=S)C(C)(C)N2C(=O)CSC1=NCCS1 | i | i | i | 1.39 | i | i
